Source: PubChem BioAssay (Broad Institute)
SIRT5 inh – sirtuin-5 (human) deacylase inhibition | AID 652115 | inhibition, % at 15 µM | Purified SirT5, succinyl-peptide AMC, trypsin-coupled fluorescence | 1.1% of 330,000 active | Q9NXA8; in the data active = inhibition above about 15%; inconclusive = no clear call, values can overlap the other calls
Target sequence (Q9NXA8 whole entry, looked up): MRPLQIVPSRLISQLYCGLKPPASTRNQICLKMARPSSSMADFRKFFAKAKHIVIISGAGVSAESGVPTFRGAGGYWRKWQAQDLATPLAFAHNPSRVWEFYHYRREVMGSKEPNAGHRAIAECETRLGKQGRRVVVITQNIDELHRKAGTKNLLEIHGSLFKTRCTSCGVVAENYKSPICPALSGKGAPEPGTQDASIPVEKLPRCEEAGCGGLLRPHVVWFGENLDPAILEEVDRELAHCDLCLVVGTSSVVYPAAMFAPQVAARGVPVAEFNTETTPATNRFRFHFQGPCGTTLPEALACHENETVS
DENV2 CPE rescue – inhibitors of DENV2 cytopathic effect | CPE inhibition, % at 9.99 µM | 1.7% of 350,000 active | DENV2-infected cells, cytopathic effect rescue, plate reader; in the data active = CPE inhibition above about 20%, passing the limit was not always enough; inconclusive = no clear call, values can overlap the other calls; tested in BHK-21 cells
PGC1a acetyl inh – lowers PGC1a acetylation signal in U2OS cells; AlphaScreen anti-acetyl-lysine; with virally co-expressed GCN5 acetyltransferase; inhibition, % at 15.6 µM; 0.17% of 350,000 active;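 active = every replicate shows inhibition of at least 40%; inconclusive = mean inhibition at least 40% but some replicate below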
S100A4 inh HTS – inhibitors of human S100A4 binding to myosin IIA peptide; AID 652163; P26447; inhibition, % at 10.7 µM; 0.14% of 360,000 active; S100A4/TAMRA-MyoIIA peptide fluorescence polarization;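 active = mean inhibition of at least 70% across replicates, with every replicate also reaching that level; inconclusive = mean inhibition reaches 70% but some replicates fall short; inactive = mean inhibition below 70%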
Target sequence (P26447 whole entry, looked up): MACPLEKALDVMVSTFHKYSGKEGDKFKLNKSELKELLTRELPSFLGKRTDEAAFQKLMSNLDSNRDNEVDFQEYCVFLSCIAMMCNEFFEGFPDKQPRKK
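Test system: S100A4 monomer protein; Medium: HEPES pH 7.2 with CaCl2, KCl, NaCl, DTT, Triton; Probe or stimulus: TAMRA-labelled myosin IIA heavy-chain peptide probe, 5 nM; Doses: one dose per compound; Times: polarization read 5 min after assay mix addition, stable 5–60 min; Benchmarks: neutral control DMSO, positive control TFP.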
Statin myotox sup – protects C2C12 myotubes from simvastatin toxicity; AID 602340; 0.78% of 330,000 active; ATP luminescence, 48 h; scaled: DMSO 0, geranylgeraniol control 100; rescue of ATP level, % at 7.49 µM;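 active = mean ATP rescue above about 67%, or every replicate alone reaching that limit, limit read from the data, passing the limit was not always enough; inconclusive = no clear call, values can overlap the other calls; inactive = mean under the limit and some replicate under it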;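 note: myotubes were challenged with 10 µM simvastatin during compound exposure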
Large screens that a line does not name were inactive. A selection: hits, their analogues and other compounds. The true share with any hit is near 2.9%.

CO[C@@H]1CC[C@H]2CCOc3ccc(C#N)cc3C(=O)N(C)C[C@@H](C)C(=O)N(C)C[C@@H]1O2	none (no result: PGC1a acetyl inh)
CCCC(=O)N1C[C@@H]2[C@H](c3ccccc31)[C@@H](CO)N2C(=O)Nc1ccccc1	none
CN(C)c1ccc(C(=O)c2ccccc2C(=O)O)cc1[N+](=O)[O-]	SIRT5 inh 28 (no result: PGC1a acetyl inh, Statin myotox sup)
Cn1ncc(Cl)c1C(=O)Nc1cccc(Cl)c1	none (no result: SIRT5 inh, DENV2 CPE rescue, S100A4 inh HTS)
COc1ccc(S(=O)(=O)N(C)C[C@@H]2OCc3cnnn3CCCC(=O)N([C@H](C)CO)C[C@H]2C)cc1	none
CC[C@]12c3[nH]c4cc(CCC(=O)N(C)C)ccc4c3CCN1C(=O)[C@@H](CC(=O)NCCC1=CCCCC1)C[C@@H]2C(=O)N1CCN(C(=O)C2CC2)CC1	none (no result: PGC1a acetyl inh)
C[C@H]1CN([C@@H](C)CO)C(=O)c2cccc(NS(=O)(=O)c3cn(C)cn3)c2O[C@@H]1CN(C)C(=O)Nc1ccccc1	none (no result: Statin myotox sup)
CC(C(=O)Nc1ccc(S(=O)(=O)N2CCOCC2)cc1)N1CCN(c2ccccn2)CC1 (centres undefined)	SIRT5 inh 29 (no result: PGC1a acetyl inh, Statin myotox sup)
C[C@H](CO)N1C[C@H](C)[C@H](CN(C)Cc2ccc(C(=O)Nc3ccccc3N)cc2)Oc2c(NC(=O)C3CCOCC3)cccc2C1=O	none (no result: PGC1a acetyl inh)
Cc1ccc(NC(=O)Nc2ccc(S(N)(=O)=O)cc2)cc1	none (no result: Statin myotox sup)
CCC(=O)N1C[C@@H](C)[C@H](OC)CN(C)C(=O)c2cc(NC(=O)COC)ccc2OC[C@H]1C	none (no result: SIRT5 inh)
COc1ccc(S(=O)(=O)Nc2ccc3c(c2)C(=O)N([C@H](C)CO)C[C@@H](C)[C@H](CN(C)S(=O)(=O)c2c(C)noc2C)OCCCC[C@H](C)O3)cc1	none (no result: Statin myotox sup)
O=C(O)c1cccc(NC(=O)c2cn(-c3ccccc3)nc2-c2cccc(Br)c2)c1	SIRT5 inh 15.9 (no result: PGC1a acetyl inh)
C[C@H](CO)N1C[C@H](C)[C@@H](CN(C)Cc2ccc(Cl)c(Cl)c2)Oc2ccc(NC(=O)C3CC3)cc2CC1=O	Statin myotox sup 85
CCC[C@H]1CC(=O)C=C(c2ccsc2)ON1C(=O)OC(C)(C)C	SIRT5 inh 21.5
COc1ccc(S(=O)(=O)Nc2cc3c4c(oc3c3ccccc23)CCCC4=O)cc1	Statin myotox sup 77 (no result: SIRT5 inh, DENV2 CPE rescue, S100A4 inh HTS)
CCCC(=O)Nc1ccc2c(c1)OC[C@@H](C)N(C(=O)c1ccccn1)C[C@H](C)[C@H](OC)CN(C)C2=O	none
COc1ccc(CN(C)C[C@H]2OCCCC[C@H](C)Oc3ccc(NS(=O)(=O)c4cccs4)cc3C(=O)N([C@H](C)CO)C[C@H]2C)cc1	DENV2 CPE rescue 52 (no result: Statin myotox sup)
C[C@@H]1CCCCO[C@H](CN(C)C(=O)Nc2cccc3ccccc23)[C@H](C)CN([C@@H](C)CO)C(=O)c2cc(NC(=O)NC3CCCCC3)ccc2O1	none (no result: Statin myotox sup)
CC(C)(C)OC(=O)NCCCCCNC(=O)c1nc[nH]c1C(=O)N1CCc2ccccc2C1	none (no result: SIRT5 inh)
C[C@@H]1CCCCO[C@H](CN(C)C(=O)Nc2cccc3ccccc23)[C@H](C)CN([C@@H](C)CO)C(=O)c2cc(NS(=O)(=O)c3ccc(Cl)cc3)ccc2O1	Statin myotox sup 192
C[C@H]1CN([C@@H](C)CO)S(=O)(=O)c2ccc(C#CC3CCCC3)cc2O[C@@H]1CN(C)Cc1cccnc1	SIRT5 inh 17
O=C(C[C@H]1CC[C@H]2[C@@H](COC[C@@H](O)CN2Cc2nccs2)O1)NCc1ccc(-c2ccccc2)cc1	none
Cc1ccccc1Oc1cc(-n2ncc(Cl)c(Cl)c2=O)ncn1	PGC1a acetyl inh 69.3 (no result: Statin myotox sup)
CCCCNC(=O)c1onc(CSc2cccc(OC)c2)c1C(=O)NCCCC	DENV2 CPE rescue inconclusive (no result: SIRT5 inh)
Cc1ccc(C(C)C)c(OCCNC(=O)c2ccccc2O)c1	DENV2 CPE rescue 45
CC(C(=O)N(C)C1CCS(=O)(=O)C1)N1C(=O)/C(=C/c2ccco2)SC1=S (centres undefined)	none (no result: PGC1a acetyl inh)
C[C@@H]1CN([C@@H](C)CO)S(=O)(=O)c2ccc(C#CC(C)(C)O)cc2O[C@H]1CN(C)Cc1ccc(F)cc1	SIRT5 inh 18
CCN(CC)CC(=O)N1CCCC(N2CCN(c3cccc(C(F)(F)F)c3)CC2)C1 (centres undefined)	DENV2 CPE rescue 30
COc1ccc(Nc2ccc([N+](=O)[O-])cn2)cc1	none (no result: PGC1a acetyl inh)
C[C@@H]1CN([C@H](C)CO)C(=O)c2cc(C#Cc3ccncc3)cnc2O[C@H]1CN(C)S(=O)(=O)c1ccccc1F	none
COc1ccc(NC(=O)Nc2ccc3c(c2)C(=O)N([C@H](C)CO)C[C@@H](C)[C@@H](CN(C)S(=O)(=O)c2c(C)noc2C)OCCCC[C@H](C)O3)cc1	none (no result: Statin myotox sup)
CC(/C=C/C(=O)c1ccc(C)cc1)=C\c1ccccc1	none (no result: SIRT5 inh, DENV2 CPE rescue, S100A4 inh HTS, Statin myotox sup)
FC(F)(F)c1nc2ccccc2n1CCNc1nc(CN2CCCCC2)cs1	DENV2 CPE rescue 30
CCCN1C[C@H](C)[C@H](OC)CN(C)C(=O)c2cc(NC(=O)COC)ccc2OC[C@@H]1C	none (no result: SIRT5 inh, DENV2 CPE rescue, S100A4 inh HTS)
CCC(=O)N1C[C@H](O)COC[C@H]2O[C@H](CC(=O)NCC3CCCCC3)CC[C@@H]21	none
NC(=O)/C(=C/c1ccco1)C(N)=S	SIRT5 inh 17 (no result: Statin myotox sup)
CCS(=O)(=O)N1CCCCN2[C@H](CO)[C@H](c3ccc(-c4ccc(C#N)cc4)cc3)[C@H]2C1	DENV2 CPE rescue 55
COCC(=O)N1CCCCN2[C@@H](CO)[C@@H](c3ccc(-c4ccc(F)cc4)cc3)[C@@H]2C1	DENV2 CPE rescue 27.7 (no result: Statin myotox sup)
C[C@@H]1CCCCO[C@@H](CN(C)Cc2ccc(Cl)c(Cl)c2)[C@H](C)CN([C@@H](C)CO)C(=O)c2cc(NS(=O)(=O)c3cccs3)ccc2O1	SIRT5 inh 25 (no result: Statin myotox sup)
C[C@@H]1CN([C@@H](C)CO)C(=O)c2c(c3ccccc3n2C)-c2ccccc2CO[C@H]1CN(C)C(=O)c1ccncc1	none (no result: Statin myotox sup)
CNC[C@H]1Oc2c(NS(=O)(=O)c3ccc(Cl)cc3)cccc2C(=O)N([C@H](C)CO)C[C@H]1C	DENV2 CPE rescue 79
COc1cccc(S(=O)(=O)Nc2ccc3c(c2)[C@H]2C[C@@H](CC(=O)N(C)C)O[C@@H](CO)[C@H]2O3)c1	none
C[C@H](CO)N1C[C@H](C)[C@@H](CN(C)CC2CCCCC2)Oc2ccc(NC(=O)Nc3ccc(F)cc3)cc2C1=O	DENV2 CPE rescue 27.2 (no result: PGC1a acetyl inh)
CO[C@H]1CN(C)C(=O)c2ccc(NC(=O)c3ccc4c(c3)OCO4)cc2OC[C@@H](C)N(CC2CC2)C[C@H]1C	none (no result: SIRT5 inh)
COc1ccc2c3c([nH]c2c1)[C@@H](CO)N(C(=O)c1ccc(F)cc1)CC31CN(C(=O)NC(C)C)C1	none (no result: Statin myotox sup)
C[C@H]1CN([C@@H](C)CO)C(=O)c2cc(NS(=O)(=O)c3ccc(F)cc3)ccc2O[C@@H]1CN(C)Cc1ccc(-c2ccccc2)cc1	SIRT5 inh 15
CC(C)(C)OC(=O)NCc1ccc(CNC(=O)c2nc[nH]c2C(=O)N2CCc3ccccc3C2)cc1	DENV2 CPE rescue 59.9 (no result: SIRT5 inh)
CC(=O)N(c1ccc2oc(=O)sc2c1)S(=O)(=O)c1ccc(C(=O)O)cc1	SIRT5 inh 20.2 (no result: PGC1a acetyl inh)
